Our source for the IC50 values is BindingDB's records for doi:10.1016/j.bmcl.2005.09.030 (Institut Henri Beaufour, 2005).

For this assay, the target named is T1, M-phase inducer phosphatase 3 (Homo sapiens, UniProt P30307).
T1 sequence (P30307 whole entry): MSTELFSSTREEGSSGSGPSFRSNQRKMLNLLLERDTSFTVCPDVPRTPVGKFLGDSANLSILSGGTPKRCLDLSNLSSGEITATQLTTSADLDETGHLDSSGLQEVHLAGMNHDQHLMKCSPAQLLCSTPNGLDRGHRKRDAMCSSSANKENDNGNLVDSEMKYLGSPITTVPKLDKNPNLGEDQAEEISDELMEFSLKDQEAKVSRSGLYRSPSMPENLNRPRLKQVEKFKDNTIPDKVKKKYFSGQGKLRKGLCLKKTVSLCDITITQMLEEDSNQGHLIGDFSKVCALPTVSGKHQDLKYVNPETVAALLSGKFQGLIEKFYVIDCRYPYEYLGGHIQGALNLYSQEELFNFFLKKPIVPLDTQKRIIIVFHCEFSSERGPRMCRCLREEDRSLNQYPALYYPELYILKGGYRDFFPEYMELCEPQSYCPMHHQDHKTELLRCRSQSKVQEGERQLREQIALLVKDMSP
Briefly: Inhibitory activity against recombinant CDC25C. The gist of the method: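 Recombinant maltose binding protein (MBP)-CDC25C fusion enzyme, with 3-O-methylfluorescein phosphate (OMFP) as substrate. IC50 given as mean ± SEM from at least two, usually three, independent experiments.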
With `CN(C)CC=Nc1cc(O)c2nc(-c3ccccc3)oc2c1O` [6-(2-(dimethylamino)ethylamino)-2-phenylbenzo[d]oxazole-4,7-dione], the IC50 came out at 230 nM. Take `CN(C)CC=Nc1cc(O)c2oc(-c3ccccc3)nc2c1O` [5-(2-(dimethylamino)ethylamino)-2-phenylbenzo[d]oxazole-4,7-dione]: the IC50 was 230 nM. Next, `CN(C)CC=Nc1cc(O)c2cn(-c3ccccc3)nc2c1O` [6-(2-(dimethylamino)ethylamino)-2-phenyl-2H-indazole-4,7-dione]: 12000 nM; `CN(C)CC=Nc1cc(O)c2nn(-c3ccccc3)cc2c1O` [5-(2-(dimethylamino)ethylamino)-2-phenyl-2H-indazole-4,7-dione]: 12000 nM; `CCc1nc2c(O)c(N=CCN(C)C)cc(O)c2o1` [5-(2-(dimethylamino)ethylamino)-2-ethylbenzo[d]oxazole-4,7-dione]: 130 nM.

`CCc1nc2c(O)cc(N=CCN(C)C)c(O)c2[nH]1` [5-(2-(dimethylamino)ethylamino)-2-ethyl-1H-benzo[d]imidazole-4,7-dione]: the IC50 was determined as 12000 nM. Consider `CCc1nc2c(O)cc(N=CCN(C)C)c(O)c2o1` [6-(2-(dimethylamino)ethylamino)-2-ethylbenzo[d]oxazole-4,7-dione], for which the IC50 worked out at 130 nM.
